Results on nine molecules are retold here after ChEMBL document CHEMBL1123506, “Unsaturated heterocyclic amines as potent time-dependent inhibitors of dopamine beta-hydroxylase” (J Med Chem, 1986).

For test [1], the target named is T1, Dopamine beta-hydroxylase (Bos taurus, UniProt P15101).
T1 sequence (P15101 whole entry): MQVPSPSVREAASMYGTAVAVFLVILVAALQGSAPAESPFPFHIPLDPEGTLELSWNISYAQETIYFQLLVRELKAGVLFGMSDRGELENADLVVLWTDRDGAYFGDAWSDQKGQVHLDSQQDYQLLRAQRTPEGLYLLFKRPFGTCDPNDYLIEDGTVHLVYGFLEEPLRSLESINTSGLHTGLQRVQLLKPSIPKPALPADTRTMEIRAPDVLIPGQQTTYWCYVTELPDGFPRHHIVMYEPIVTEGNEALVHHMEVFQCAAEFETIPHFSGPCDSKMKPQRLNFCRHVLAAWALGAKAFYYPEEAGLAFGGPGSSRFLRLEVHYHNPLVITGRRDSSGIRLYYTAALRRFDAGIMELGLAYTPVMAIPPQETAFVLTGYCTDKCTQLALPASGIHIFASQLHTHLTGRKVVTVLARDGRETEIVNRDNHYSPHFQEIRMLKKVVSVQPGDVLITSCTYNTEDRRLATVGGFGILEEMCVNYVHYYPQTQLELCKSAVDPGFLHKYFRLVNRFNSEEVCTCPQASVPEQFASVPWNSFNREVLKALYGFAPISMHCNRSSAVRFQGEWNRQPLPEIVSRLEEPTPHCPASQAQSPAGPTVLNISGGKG
Nature of the test: Compound was determined for the kinetic constant against Dopamine beta hydroxylase purified from beef adrenals, inhibitory constant (Ki). In outline:
(§1)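 Bovine adrenal DBH, purified to homogeneity. Aliquots withdrawn at timed intervals and diluted into assay medium with 1 mM tyramine. Residual activity measured as octopamine formed, by reverse-phase HPLC with fluorescence detection. KI and kcat from Kitz–Wilson plot of t1/2 versus 1/I; kcat/KI calculated.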

Test [2] deals with T2, Dopamine beta-hydroxylase (Bos taurus) (UniProt P15101).
T2 sequence (whole entry): T1 sequence (P15101 whole entry)
The experiment in a line: Compound was determined for the kinetic constant against Dopamine beta hydroxylase purified from beef adrenals, catalytic constant (kcat). In outline: as §1

The nature of test [3]: The ratio of Kinetic constant K cat / Ki of Dopamine Beta-hydroxylase inhibitor. In outline:
as §1

The subject of test [4] is Rattus norvegicus. The experiment in a line: Compound was evaluated for the antihypertensive activity against DBH in conscious spontaneously hypertensive rats at the 100 doses (mg/Kg ip) after 3h. Type of test: functional. In outline:
(§2)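 Conscious spontaneously hypertensive rats dosed intraperitoneally at 10, 30 or 100 mg/kg, n = 4–6 per group. Read-out is maximal change in mean arterial blood pressure (mmHg, mean ± SD), with duration of response in hours.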

In test [5] the test system is Rattus norvegicus. The experiment in a line: Compound was evaluated for the antihypertensive activity against DBH in conscious spontaneously hypertensive rats at the 30 doses (mg/Kg ip) after 6h. The format is functional. In outline:
as §2

Test [6] concerns Rattus norvegicus. The experiment in a line: Compound was evaluated for the antihypertensive activity against DBH in conscious spontaneously hypertensive rats at the 30 doses (mg/Kg ip) after >1h. (MBP= mean arterial blood pressure). The format is functional, Artery. In outline: as §2
The test system of test [7] is Rattus norvegicus. Nature of the test: Compound was evaluated for the antihypertensive activity against DBH in conscious spontaneously hypertensive rats at the 100 doses (mg/Kg ip). (MBP= mean arterial blood pressure).
For test [8], the system named is Rattus norvegicus. Nature of the test: Compound was evaluated for the antihypertensive activity against DBH in conscious spontaneously hypertensive rats at the 30 doses (mg/Kg ip) after 1h. The format is functional. In outline:
as §2

In test [9] the test system is Rattus norvegicus. Nature of the test: Compound was evaluated for the antihypertensive activity against DBH in conscious spontaneously hypertensive rats at the 100 doses (mg/Kg ip) after 2 hr. The format is functional. In outline: as §2
The subject of test [10] is Rattus norvegicus. Nature of the test: Compound was evaluated for the antihypertensive activity against DBH in conscious spontaneously hypertensive rats at the 30 doses (mg/Kg ip) after 9 hr (MBP= mean arterial blood pressure). Type of test: functional, Artery. In short, it runs like this:
(§3)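 Conscious spontaneously hypertensive rats received a single intraperitoneal dose; the paper's dose levels were 10, 30 and 100 mg/kg. Mean arterial blood pressure was monitored. Values are the maximal change in mmHg and the duration of the response in h. Groups were n = 4–6, reported as mean ± SD.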

Test [11] concerns Rattus norvegicus. Nature of the test: Compound was evaluated for the antihypertensive activity against DBH in conscious spontaneously hypertensive rats at the 30 doses (mg/Kg i.p.) after 3hr. The format is functional. In outline: as §3
The test system of test [12] is Rattus norvegicus. The experiment in a line: Compound was evaluated for the antihypertensive activity against DBH in conscious spontaneously hypertensive rats at the 10 doses (mg/Kg ip) after 1h. The format is functional. In outline: as §2
Test [13] deals with Rattus norvegicus. The experiment in a line: Compound was evaluated for the antihypertensive activity against DBH in conscious spontaneously hypertensive rats at the 100 doses (mg/Kg ip) after 70h. Type of test: functional. In outline: as §2
Test [14] has as its system Rattus norvegicus. The experiment in a line: Compound was evaluated for the antihypertensive activity against DBH in conscious spontaneously hypertensive rats at the 30 doses (mg/Kg ip) after 43h. Type of test: functional. In outline: as §2
In test [15] the test system is Rattus norvegicus. The experiment in a line: Compound was evaluated for the antihypertensive activity against DBH in conscious spontaneously hypertensive rats at the 30 doses (mg/Kg ip) after 30h. Type of test: functional. In outline: as §2
The test system of test [16] is Rattus norvegicus. Nature of the test: Compound was evaluated for the antihypertensive activity against DBH in conscious spontaneously hypertensive rats at the 100 doses (mg/Kg ip) after 79h. Type of test: functional. In short, it runs like this: as §2

The Ki is the dissociation constant of the complex between target and ligand, obtained from inhibition or displacement. A lower Ki goes with higher affinity. `CC#Cc1ccccc1`: in [1], the Ki was 20000 µM. In addition, the k cat in [2] is 0.06 -1/min. Further, in test [3], the k cat/Ki was found to be 0.1 M⁻¹ s⁻¹.
In the case of `C=C(CN)c1ccoc1`, in test [1], the Ki is 230 µM. The “Max MBP” value is given as -21 mmHg with Rattus norvegicus [4] and -20 mmHg in the test with Rattus norvegicus [5]. In addition, in test [2], the k cat was 0.077 -1/min. In addition, the k cat/Ki in test [3] worked out at 5.57 M⁻¹ s⁻¹.
With `C=C(CN)c1ccccc1`, in test [1], the Ki was 13000 µM. Also, in [2], the k cat is 0.04 -1/min. Also, the k cat/Ki in [3] was 0.05 M⁻¹ s⁻¹.
`C=C(CNC)c1cccs1` displayed a Ki in test [1] of 2150 µM. Also, the “Max MBP” value with Rattus norvegicus [6] was -23 mmHg; in the test on Rattus norvegicus [7] it was -16 mmHg. The k cat in test [2] turned out to be 0.00163 s⁻¹. Moreover, in [3], the k cat/Ki stood at 0.733 M⁻¹ s⁻¹.
In the case of `C=C(CN)c1ccsc1`, the Ki in test [1] came to 570 µM. For the same molecule, the k cat in test [2] was 0.147 -1/min. The “Max MBP” value in the test on Rattus norvegicus [8] was -18 mmHg; with Rattus norvegicus [9], -54 mmHg. For the same molecule, the k cat/Ki in test [3] amounted to 4.28 M⁻¹ s⁻¹.
Molecule `C=C(c1cccs1)C(C)N` (stereo unspecified) registered a Ki in test [1] of 360 µM. Also, the “Max MBP” value with Rattus norvegicus [10] is -16 mmHg. The molecule also displayed a k cat in test [2] of 0.000967 s⁻¹. In test [3], the k cat/Ki came to 2.68 M⁻¹ s⁻¹.
Consider `NCC#Cc1ccccc1`, for which the “Max MBP” value in the test on Rattus norvegicus [11] is listed as -13 mmHg. In addition, affinity in test [1] was put at a Ki of 21 µM. For the same molecule, in [2], the k cat was 0.07 -1/min. Also, the k cat/Ki in test [3] was determined as 55.5 M⁻¹ s⁻¹.
In the case of `C=C(CN)c1cccs1`, the “Max MBP” value in the test with Rattus norvegicus [12] was -19 mmHg; in the test with Rattus norvegicus [13], -34 mmHg; with Rattus norvegicus [14], -36 mmHg. Also, affinity in test [1] was put at a Ki of 35 µM. Further, the k cat in test [2] is 0.124 -1/min. For the same molecule, the k cat/Ki in [3] stood at 59 M⁻¹ s⁻¹.
In the case of `C=C(CN)c1ccco1`, the “Max MBP” value in the test with Rattus norvegicus [12] is reported as -10 mmHg; with Rattus norvegicus [15] it was -26 mmHg; with Rattus norvegicus [16] it was -69 mmHg. The affinity in [1], expressed as Ki, was 410 µM. Further, the k cat in [2] was 0.13 -1/min. Besides, in [3], the k cat/Ki came out at 5.28 M⁻¹ s⁻¹.
